Our source for the Ratio Ki and Ki values is ChEMBL document CHEMBL1146368, “Development of selective inhibitors for anti-apoptotic Bcl-2 proteins from BHI-1” (Bioorg Med Chem, 2007).

A value given as a limit tells only on which side of the number the result lay.

For experiment [1], the species on record is Homo sapiens. The experiment is described as follows: Selectivity for recombinant Bcl2 protein over recombinant Bcl-w protein.
The target in a further experiment is T1, Bcl-2-like protein 2 (Homo sapiens, UniProt Q92843).
T1 sequence (Q92843 whole entry): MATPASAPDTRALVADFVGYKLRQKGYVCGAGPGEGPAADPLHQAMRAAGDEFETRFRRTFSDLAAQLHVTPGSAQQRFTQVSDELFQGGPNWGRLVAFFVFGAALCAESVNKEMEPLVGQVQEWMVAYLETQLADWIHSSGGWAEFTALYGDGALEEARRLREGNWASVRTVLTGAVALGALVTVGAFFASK
Briefly: Displacement of Flu-Bak peptide from recombinant antiapoptotic Bcl-w protein by fluorescence polarization assay. The gist of the method:
(§1)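 Recombinant Ni-NTA-purified proteins from E. coli ER2566 (Bcl-2 lacking transmembrane domain). Oregon Green-labelled Bak BH3 peptide (50 nM in premix) is preincubated 1 h at 23 °C with protein for 60% complex (Bcl-2 1000 nM, Bcl-XL 880 nM, Bcl-w 1200 nM) in PBS pH 7.0 with 1 mM DTT. This is added to compound from 3-fold DMSO stocks (0.014–10 mM), incubated 1 h at 23 °C, and polarization read. Peptide-only background is subtracted. Ki is from the Wang equation; triplicates, run twice.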
For orientation: Fluorescence polarisation rises when a labelled molecule tumbles more slowly, as on binding a larger partner.

Experiment [2] concerns the target Apoptosis regulator Bcl-2 (Homo sapiens, UniProt P10415). Briefly: Displacement of Flu-Bak peptide from recombinant antiapoptotic Bcl2 protein by fluorescence polarization assay. A digest of the protocol: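 Recombinant Ni-NTA-purified proteins from E. coli ER2566 (Bcl-2 lacking transmembrane domain). This is added to compound from 3-fold DMSO stocks (0.014–10 mM), incubated 1 h at 23 °C, and polarization read. Peptide-only background is subtracted. Ki is from the Wang equation; triplicates, run twice.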

The nature of experiment [3]: Displacement of Flu-Bak peptide from recombinant antiapoptotic Bcl-XL protein by fluorescence polarization assay. The arrangement: species or system Homo sapiens. The gist of the method:
as §1

Experiment [4] is filed under the species Homo sapiens. Briefly: Selectivity for recombinant Bcl-w protein over recombinant Bcl-XL protein.
The species entered for experiment [5] is Homo sapiens. Briefly: Selectivity for recombinant Bcl2 protein over recombinant Bcl-XL protein.
The species named for experiment [6] is Homo sapiens. Briefly: Selectivity for recombinant Bcl-XL protein over recombinant Bcl-2 protein.

Chain of Apoptosis regulator Bcl-2 (P10415 whole entry, the tested form may be a part): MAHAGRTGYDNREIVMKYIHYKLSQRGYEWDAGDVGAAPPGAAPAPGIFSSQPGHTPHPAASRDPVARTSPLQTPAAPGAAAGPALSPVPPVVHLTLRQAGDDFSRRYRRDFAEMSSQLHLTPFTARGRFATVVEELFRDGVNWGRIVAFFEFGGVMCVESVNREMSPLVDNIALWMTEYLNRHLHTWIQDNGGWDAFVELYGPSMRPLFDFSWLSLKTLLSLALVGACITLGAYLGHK

Broadly, the Ki is the dissociation constant of the complex between target and ligand, obtained from inhibition or displacement. `CC(C)C[C@@H](C(=O)O)N1C(=O)C(=C(c2ccccc2)c2ccccc2)SC1=S`: the Ratio Ki in the experiment filed under Homo sapiens [1] was 1.07. Further, the Ki on Bcl-2-like protein 2 worked out at 61.9 µM; in experiment [2] it was 57.8 µM; in experiment [3], 68.8 µM.

In the case of `O=C(O)CC[C@@H](C(=O)O)N1C(=O)/C(=C/c2ccc(Br)cc2)SC1=S`, the Ratio Ki in the experiment listed under Homo sapiens [1] worked out at 1.91. In addition, the Ki on Bcl-2-like protein 2 came to 610 µM; in experiment [2], 320 µM; in experiment [3], 848 µM.

Regarding `CCCC[C@H]1C(=O)O[C@H](C)[C@H](NC(=O)c2cccc(NC=O)c2O)C(=O)O[C@@H](C)[C@@H]1OC(=O)CC(C)C` [ANTIMYCIN A3], the Ki at Bcl-2-like protein 2 is 127 µM; in experiment [2], 124 µM.

As to `C[C@@H](C(=O)N1CCOCC1)N1C(=O)/C(=C/c2ccc(Br)cc2)SC1=S`, the Ratio Ki in the experiment filed under Homo sapiens [1] came to 2.01. The Ki on Bcl-2-like protein 2 was determined as 146 µM; in experiment [2], 70 µM; in experiment [3], 228 µM.

Regarding `Cc1cc2c(C(C)C)c(O)c(O)c(C=O)c2c(O)c1-c1c(C)cc2c(C(C)C)c(O)c(O)c(C=O)c2c1O` [GOSSYPOL], the Ki at Bcl-2-like protein 2 was 17.7 µM; in experiment [3] it was 24.7 µM.

Consider `CC(C)C(C(=O)O)N1C(=O)/C(=C\c2ccc(Br)cc2)SC1=S` (stereo unspecified), for which, in the experiment filed under Homo sapiens [1], the Ratio Ki turned out to be 2.85. In addition, the Ki on Bcl-2-like protein 2 was determined as 124 µM; in experiment [2], 43.4 µM; in experiment [3], 133 µM.

On to `CCC/C(=C1/SC(=S)N([C@@H](CC(C)C)C(=O)O)C1=O)c1ccccc1`, for which, in the experiment listed under Homo sapiens [1], the Ratio Ki amounted to 1.79. In addition, the Ki at Bcl-2-like protein 2 amounted to 24.1 µM; in experiment [2], 13.5 µM; in experiment [3], 41.3 µM.

Take `CC(C)C[C@@H](C(=O)O)N1C(=O)/C(=C(\c2ccccc2)c2ccc(-c3ccccc3)cc2)SC1=S`: the Ratio Ki in the experiment listed under Homo sapiens [1] is 3.58. The results for the Ki (on Bcl-2-like protein 2; in experiment [2]; in experiment [3]) were 6.98 µM, 1.95 µM and 8.7 µM, respectively.

Take `CSCC[C@@H](C(=O)O)N1C(=O)/C(=C/c2ccc(Br)cc2)SC1=S`: in the experiment listed under Homo sapiens [1], the Ratio Ki was 1.26. Besides, the Ki on Bcl-2-like protein 2 is 88 µM; in experiment [2] it was 69.6 µM; in experiment [3], 134 µM.

Take `C=CCOC(=O)[C@H](Cc1ccccc1)N1C(=O)/C(=C/c2ccc(Br)cc2)SC1=S`: the Ki was 56.8 µM on Bcl-2-like protein 2, more than 1000 µM in experiment [2] and 244 µM in experiment [3]. Besides, in the experiment filed under Homo sapiens [4], the Ratio Ki was 4.29.

As for `C/C(=C1/SC(=S)N([C@@H](CC(C)C)C(=O)O)C1=O)c1ccccc1`, the Ratio Ki in the experiment filed under Homo sapiens [1] was found to be 2.74. Also, the Ki on Bcl-2-like protein 2 stood at 58.3 µM; in experiment [2] it was 21.2 µM; in experiment [3], 128 µM.

As for `O=C(O)[C@H](Cc1c[nH]c2ccccc12)N1C(=O)/C(=C/c2ccc(Br)cc2)SC1=S`, the inhibition constant Ki on Bcl-2-like protein 2 was 54.2 µM; in experiment [2], 2.85 µM; in experiment [3] it was 32.8 µM. The Ratio Ki in the experiment listed under Homo sapiens [5] was found to be 11.5.

Regarding `C[C@@H](C(=O)O)N1C(=O)/C(=C/c2ccc(Br)cc2)SC1=S`, the Ratio Ki in the experiment filed under Homo sapiens [1] turned out to be 2.11. Further, the results for the Ki (on Bcl-2-like protein 2; in experiment [2]; in experiment [3]) were 243 µM, 115 µM and 374 µM, respectively.

Regarding `COc1ccc2c(c[n+](C)c3c4cc5c(cc4ccc23)OCO5)c1OC` [CHELERYTHRINE CHLORIDE], the Ki on Bcl-2-like protein 2 is 106 µM; in experiment [2] it was 171 µM; in experiment [3] it was 96 µM.

On to `C=CCOC(=O)[C@H](C)N1C(=O)/C(=C/c2ccc(Br)cc2)SC1=S`, for which the values for the Ki (at Bcl-2-like protein 2; in experiment [2]; in experiment [3]) were more than 1000 µM, 192 µM and 268 µM, respectively. Further, the Ratio Ki in the experiment filed under Homo sapiens [5] is 1.4.

Take `O=C(O)[C@H](Cc1ccccc1)N1C(=O)/C(=C/c2ccc(Br)cc2)SC1=S`: the inhibition constant (Ki) came out at 21.5 µM at Bcl-2-like protein 2, 14.2 µM in experiment [2] and 5.35 µM in experiment [3]. Moreover, the Ratio Ki in the experiment listed under Homo sapiens [6] is 2.65.

Turning to `C=CCOC(=O)[C@H](Cc1ccccc1)N1C(=O)C(=C(c2ccccc2)c2ccccc2)SC1=S`, the results for the Ki (on Bcl-2-like protein 2; in experiment [2]; in experiment [3]) were 116 µM, 260 µM and 176 µM, respectively. Moreover, the Ratio Ki in the experiment listed under Homo sapiens [4] was found to be 1.52.

For `CCC/C(=C1/SC(=S)N([C@@H](Cc2ccccc2)C(=O)O)C1=O)c1ccccc1`, the Ki on Bcl-2-like protein 2 worked out at 41.1 µM; in experiment [2], 12 µM; in experiment [3], 27.9 µM. For the same compound, the Ratio Ki in the experiment filed under Homo sapiens [5] stood at 2.33.

Turning to `CC(C)C[C@@H](C(=O)O)N1C(=O)/C(=C/c2ccc(Br)cc2)SC1=S`, the Ki at Bcl-2-like protein 2 came out at 31.2 µM; in experiment [2], 7.43 µM; in experiment [3], 2.99 µM. In the experiment filed under Homo sapiens [6], the Ratio Ki amounted to 2.48.
